# Data taken from ChEMBL document CHEMBL1138143, “A new class of blockers of the voltage-gated potassium channel Kv1.3 via modification of the 4- or 7-position of khellinone” (J Med Chem, 2006).
# Key:
# [1] = molecular target: Potassium voltage-gated channel subfamily A member 3 (Mus musculus, UniProt P16390); assay: Effect on blockade of mouse Kv1.3 channel expressed in L929 cells; format: functional, cell-based
# Procedure, shortened: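 Whole-cell patch clamp on L929 cells stably expressing mouse Kv1.3, holding potential -80 mV. Bath: Ringer (160 mM NaCl, 4.5 mM KCl, 2 mM CaCl2, 1 mM MgCl2, 10 mM HEPES, pH 7.4). Pipette: 134 mM KF, 2 mM MgCl2, 10 mM HEPES, 10 mM EGTA, pH 7.2. Current elicited by 500-ms pulses to 40 mV every 45 s. Series resistance compensation of 60-80% applied above 2 nA.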
# [2] = molecular target: Potassium voltage-gated channel subfamily A member 2 (Homo sapiens, UniProt P16389); assay: Effect on blockade of Kv1.2 channel; format: functional
# Chain of Potassium voltage-gated channel subfamily A member 2 (P16389 whole entry): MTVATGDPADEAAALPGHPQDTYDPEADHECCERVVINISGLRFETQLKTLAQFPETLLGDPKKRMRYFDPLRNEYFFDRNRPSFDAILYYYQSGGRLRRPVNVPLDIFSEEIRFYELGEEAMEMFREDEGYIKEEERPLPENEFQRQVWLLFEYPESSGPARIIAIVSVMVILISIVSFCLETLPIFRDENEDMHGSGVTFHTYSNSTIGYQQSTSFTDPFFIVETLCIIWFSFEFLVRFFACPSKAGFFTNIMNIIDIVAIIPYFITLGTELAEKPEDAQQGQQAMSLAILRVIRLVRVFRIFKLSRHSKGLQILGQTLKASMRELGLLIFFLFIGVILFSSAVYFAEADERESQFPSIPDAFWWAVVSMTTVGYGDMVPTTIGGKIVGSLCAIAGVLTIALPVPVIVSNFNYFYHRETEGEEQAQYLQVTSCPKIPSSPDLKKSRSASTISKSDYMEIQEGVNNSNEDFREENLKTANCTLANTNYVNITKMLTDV
# Procedure, shortened: (§1)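 Whole-cell patch clamp with a holding potential of -80 mV on cell lines stably expressing Kv1.1, Kv1.2, Kv1.4 or Kv1.5. Recording followed previously described methods. EC50 came from a Hill equation fit to the reduction of area under the current curve.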
# [3] = molecular target: Potassium voltage-gated channel subfamily A member 4 (Homo sapiens, UniProt P22459); assay: Effect on blockade of Kv1.4 channel; format: functional; procedure, shortened: as §1
# Chain of Potassium voltage-gated channel subfamily A member 4 (P22459 whole entry): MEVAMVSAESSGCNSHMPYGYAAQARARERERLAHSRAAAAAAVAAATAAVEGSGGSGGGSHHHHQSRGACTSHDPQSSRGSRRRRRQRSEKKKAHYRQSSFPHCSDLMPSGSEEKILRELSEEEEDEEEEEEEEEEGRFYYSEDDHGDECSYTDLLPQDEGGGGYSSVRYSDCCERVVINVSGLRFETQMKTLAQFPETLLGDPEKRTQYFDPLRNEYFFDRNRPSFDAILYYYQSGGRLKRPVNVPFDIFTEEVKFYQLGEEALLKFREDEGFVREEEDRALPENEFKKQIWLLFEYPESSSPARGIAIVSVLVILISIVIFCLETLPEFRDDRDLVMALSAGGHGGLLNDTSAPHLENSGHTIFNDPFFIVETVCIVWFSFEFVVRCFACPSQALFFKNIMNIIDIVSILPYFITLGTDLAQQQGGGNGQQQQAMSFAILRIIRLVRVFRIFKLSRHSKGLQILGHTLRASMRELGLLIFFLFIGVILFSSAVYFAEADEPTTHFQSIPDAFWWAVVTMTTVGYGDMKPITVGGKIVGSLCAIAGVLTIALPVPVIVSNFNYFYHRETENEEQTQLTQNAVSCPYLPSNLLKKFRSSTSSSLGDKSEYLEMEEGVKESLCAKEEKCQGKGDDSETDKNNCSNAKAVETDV
# [4] = molecular target: Potassium voltage-gated channel subfamily A member 5 (Homo sapiens, UniProt P22460); assay: Effect on blockade of Kv1.5 channel; format: functional; procedure, shortened: as §1
# Chain of Potassium voltage-gated channel subfamily A member 5 (P22460 whole entry): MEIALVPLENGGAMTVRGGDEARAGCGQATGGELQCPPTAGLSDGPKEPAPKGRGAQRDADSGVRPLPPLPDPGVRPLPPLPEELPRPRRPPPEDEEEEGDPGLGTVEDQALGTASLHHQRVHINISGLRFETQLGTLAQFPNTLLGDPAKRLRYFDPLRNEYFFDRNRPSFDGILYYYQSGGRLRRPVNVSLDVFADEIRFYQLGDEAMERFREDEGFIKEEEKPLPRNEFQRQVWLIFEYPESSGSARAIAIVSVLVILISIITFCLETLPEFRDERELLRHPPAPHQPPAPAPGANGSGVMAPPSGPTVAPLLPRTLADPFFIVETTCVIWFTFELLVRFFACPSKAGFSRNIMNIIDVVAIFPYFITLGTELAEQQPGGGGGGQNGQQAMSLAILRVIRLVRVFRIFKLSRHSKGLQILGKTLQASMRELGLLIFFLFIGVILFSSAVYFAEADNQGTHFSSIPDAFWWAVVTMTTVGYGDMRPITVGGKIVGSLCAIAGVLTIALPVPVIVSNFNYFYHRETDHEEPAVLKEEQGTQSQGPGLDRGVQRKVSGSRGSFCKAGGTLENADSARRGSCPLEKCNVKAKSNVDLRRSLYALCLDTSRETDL
# [5] = molecular target: Potassium voltage-gated channel subfamily A member 1 (Homo sapiens, UniProt Q09470); assay: Effect on blockade of Kv1.1 channel; format: functional; procedure, shortened: as §1
# Chain of Potassium voltage-gated channel subfamily A member 1 (Q09470 whole entry): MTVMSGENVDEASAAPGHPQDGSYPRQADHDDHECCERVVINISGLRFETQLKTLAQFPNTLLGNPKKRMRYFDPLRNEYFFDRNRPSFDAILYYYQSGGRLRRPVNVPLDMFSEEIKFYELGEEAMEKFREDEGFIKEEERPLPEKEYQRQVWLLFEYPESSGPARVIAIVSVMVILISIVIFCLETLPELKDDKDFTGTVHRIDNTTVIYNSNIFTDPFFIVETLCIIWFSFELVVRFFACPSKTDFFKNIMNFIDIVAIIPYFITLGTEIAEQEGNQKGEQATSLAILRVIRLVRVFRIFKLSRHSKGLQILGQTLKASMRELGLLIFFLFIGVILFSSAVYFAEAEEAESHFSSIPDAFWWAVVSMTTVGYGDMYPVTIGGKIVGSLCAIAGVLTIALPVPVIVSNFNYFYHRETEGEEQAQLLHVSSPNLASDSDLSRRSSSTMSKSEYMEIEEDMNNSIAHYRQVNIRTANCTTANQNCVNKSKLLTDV
# T-cell = assay: Inhibition of anti-CD3 antibody stimulated human T cell proliferation; format: functional, cell-based
# Procedure, shortened: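 Human PBMCs were isolated from healthy donors by density gradient and plated at 2 × 10^5 cells/well in RPMI 1640 with 10% FCS. Cells were preincubated with compound for 30 min, then stimulated with 5 ng/mL anti-CD3 for 48 h. [3H]-thymidine (1 µCi/well) was added for the last 6 h. Done in triplicate and normalized to maximal control incorporation.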
# [6] = molecular target: Voltage-gated inwardly rectifying potassium channel KCNH2 (Homo sapiens, UniProt Q12809); assay: Effect on blockade of Kv11.1 channel; format: functional
# Chain of Voltage-gated inwardly rectifying potassium channel KCNH2 (Q12809 whole entry): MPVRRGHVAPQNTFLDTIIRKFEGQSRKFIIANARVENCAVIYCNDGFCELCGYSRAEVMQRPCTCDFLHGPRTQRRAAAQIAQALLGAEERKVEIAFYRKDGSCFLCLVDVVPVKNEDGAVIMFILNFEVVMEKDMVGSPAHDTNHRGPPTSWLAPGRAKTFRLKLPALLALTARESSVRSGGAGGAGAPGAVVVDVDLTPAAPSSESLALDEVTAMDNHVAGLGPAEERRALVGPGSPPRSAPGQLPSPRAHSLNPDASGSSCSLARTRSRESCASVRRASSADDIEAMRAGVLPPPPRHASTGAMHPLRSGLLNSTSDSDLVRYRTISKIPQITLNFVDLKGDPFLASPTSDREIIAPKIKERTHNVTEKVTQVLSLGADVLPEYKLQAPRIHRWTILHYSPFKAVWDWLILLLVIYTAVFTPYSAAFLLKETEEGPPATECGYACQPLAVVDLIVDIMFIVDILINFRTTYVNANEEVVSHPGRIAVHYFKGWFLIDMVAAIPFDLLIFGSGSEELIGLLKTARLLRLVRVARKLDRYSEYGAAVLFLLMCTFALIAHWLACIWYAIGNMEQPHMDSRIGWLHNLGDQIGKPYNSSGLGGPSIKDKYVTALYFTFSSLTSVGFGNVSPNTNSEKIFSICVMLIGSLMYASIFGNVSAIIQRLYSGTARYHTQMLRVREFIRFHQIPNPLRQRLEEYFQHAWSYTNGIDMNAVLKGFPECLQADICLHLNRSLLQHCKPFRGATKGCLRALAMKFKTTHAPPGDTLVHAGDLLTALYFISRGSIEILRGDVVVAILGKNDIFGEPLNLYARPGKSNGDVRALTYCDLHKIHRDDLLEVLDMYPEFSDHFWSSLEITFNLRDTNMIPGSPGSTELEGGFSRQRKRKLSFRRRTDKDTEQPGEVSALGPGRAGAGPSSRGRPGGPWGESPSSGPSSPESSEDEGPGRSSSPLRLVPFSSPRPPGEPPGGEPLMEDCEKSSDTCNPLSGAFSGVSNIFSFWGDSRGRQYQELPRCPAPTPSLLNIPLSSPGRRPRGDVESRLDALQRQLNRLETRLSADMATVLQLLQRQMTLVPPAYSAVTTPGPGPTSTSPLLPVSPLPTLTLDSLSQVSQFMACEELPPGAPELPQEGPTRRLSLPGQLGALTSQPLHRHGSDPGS
# Chain of Potassium voltage-gated channel subfamily A member 3 (P16390 whole entry): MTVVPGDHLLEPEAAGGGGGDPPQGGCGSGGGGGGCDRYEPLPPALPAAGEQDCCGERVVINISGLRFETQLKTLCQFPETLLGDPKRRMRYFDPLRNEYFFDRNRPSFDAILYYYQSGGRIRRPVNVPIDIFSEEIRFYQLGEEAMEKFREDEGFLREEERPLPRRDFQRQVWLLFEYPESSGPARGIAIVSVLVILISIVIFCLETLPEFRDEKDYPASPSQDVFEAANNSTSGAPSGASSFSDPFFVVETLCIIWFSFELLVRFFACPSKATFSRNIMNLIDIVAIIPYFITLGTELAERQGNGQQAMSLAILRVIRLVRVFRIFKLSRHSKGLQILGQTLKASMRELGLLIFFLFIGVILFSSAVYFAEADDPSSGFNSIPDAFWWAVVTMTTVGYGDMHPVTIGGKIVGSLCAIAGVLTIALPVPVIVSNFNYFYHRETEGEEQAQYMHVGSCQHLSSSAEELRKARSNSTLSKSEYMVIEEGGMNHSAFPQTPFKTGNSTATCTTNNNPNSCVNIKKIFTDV
SMILES,EC50 [1],further results
COc1c(C(C)=O)c(O)c(OCc2ccc(C(C)(C)C)cc2)c2occc12,5800 nM,
CCOc1c(C(C)=O)c(OCCCCCCOc2c(C(C)=O)c(OCC)c3ccoc3c2OC)c(OC)c2occc12,800 nM,
COc1c(O)c(C(C)=O)c(OCc2ccc(C(=O)c3ccccc3)cc2)c2ccoc12,500 nM,
COc1c(C(C)=O)c(O)c(OCc2ccc(-c3ccccc3)cc2)c2occc12,1200 nM,
CCCOc1c(O)c(C(C)=O)c(OC)c2ccoc12,8000 nM,
CCOc1c(O)c(C(C)=O)c(OC)c2ccoc12,10000 nM,
COc1c(C(C)=O)c(O)c(OCc2ccc(Cl)cc2)c2occc12,420 nM,
COc1c(O)c(C(C)=O)c(OCc2cccc(C(=O)O)c2)c2ccoc12,> 10000 nM,
COc1c(C(C)=O)c(O)c(OCc2cccc(OC(F)(F)F)c2)c2occc12,450 nM,
COc1c(O)c(C(C)=O)c(OCc2cccc(C)c2)c2ccoc12,1000 nM,
COc1c(O)c(C(C)=O)c(OCc2cccc3ccccc23)c2ccoc12,8000 nM,
COc1c(C(C)=O)c(O)c(OCc2ccc(C(=O)c3ccccc3)cc2)c2occc12,500 nM,
COc1c(C(C)=O)c(O)c(OCc2cccc(Cl)c2)c2occc12,600 nM,
CC(=O)c1c(O)c(OCc2ccccc2)c2occc2c1OCc1ccccc1,1200 nM,EC50 [2]: 10000 nM; EC50 [3]: > 20000 nM; EC50 [4]: 5000 nM; EC50 [5]: 7000 nM
CCCCCOc1c(C(C)=O)c(O)c(OC)c2occc12,4000 nM,
COc1cccc(COc2c(C(C)=O)c(O)c(OC)c3occc23)c1,680 nM,
COc1c(O)c(C(C)=O)c(OCc2ccc3ccccc3c2)c2ccoc12,5000 nM,
COc1c(C(C)=O)c(O)c(OCc2ccccc2C)c2occc12,1900 nM,
COc1c(O)c(C(C)=O)c(OCc2ccc(C(C)C)cc2)c2ccoc12,700 nM,

SMILES,EC50 [1],further results
COc1c(C(C)=O)c(O)c(OCc2ccc(C(F)(F)F)cc2)c2occc12,420 nM,
COc1c(O)c(C(C)=O)c(OCc2ccccc2Cl)c2ccoc12,1200 nM,
COc1c(O)c(C(C)=O)c(OCc2ccccc2-c2ccccc2)c2ccoc12,2000 nM,
COc1c(C(C)=O)c(O)c(OCc2ccccc2-c2ccccc2)c2occc12,1100 nM,
COc1c(C(C)=O)c(O)c(OCc2ccccc2F)c2occc12,2500 nM,
CCOc1c(C(C)=O)c(O)c(OC)c2occc12,7000 nM,
COc1c(O)c(C(C)=O)c(OCc2ccc(C(F)(F)F)cc2)c2ccoc12,510 nM,
COc1c(O)c(C(C)=O)c(OCc2ccc(OCc3ccccc3)cc2)c2ccoc12,8800 nM,
COc1c(O)c(C(C)=O)c(OCc2ccc(Cl)cc2)c2ccoc12,480 nM,EC50 (T-cell): 2500 nM; EC50 [2]: 2500 nM; EC50 [6]: 5000 nM; EC50 [3]: 4800 nM; EC50 [4]: 700 nM; EC50 [5]: 1700 nM
COc1c(O)c(C(C)=O)c(OCc2ccc(OC(F)(F)F)cc2)c2ccoc12,1800 nM,
CCCCCOc1c(O)c(C(C)=O)c(OC)c2ccoc12,3000 nM,
COc1c(C(C)=O)c(O)c(OCc2cccc(C)c2)c2occc12,1200 nM,
COc1c(O)c(C(C)=O)c(OCc2cccc(F)c2)c2ccoc12,1200 nM,
CCCOc1c(C(C)=O)c(O)c(OC)c2occc12,5000 nM,
COc1c(C(C)=O)c(O)c(OCc2ccc(Br)cc2)c2occc12,400 nM,EC50 (T-cell): 2500 nM; EC50 [2]: 1400 nM; EC50 [3]: 4300 nM; EC50 [4]: 900 nM; EC50 [5]: 1200 nM
COc1c(C(C)=O)c(O)c(OCc2ccccc2Cl)c2occc12,700 nM,
COc1c(O)c(C(C)=O)c(OCc2ccc(F)cc2)c2ccoc12,1000 nM,
COc1c(O)c(C(C)=O)c(OCc2cccc(OC(F)(F)F)c2)c2ccoc12,550 nM,
COc1c(C(C)=O)c(O)c(OC)c2occc12,45000 nM,

# Second part, led by results:
EC50 [1],SMILES,further results
1400 nM,COc1c(O)c(C(C)=O)c(OCc2cccc(Cl)c2)c2ccoc12,
700 nM,COc1c(C(C)=O)c(O)c(OCc2ccc(F)cc2)c2occc12,
1400 nM,COc1c(O)c(C(C)=O)c(OCc2cccc([N+](=O)[O-])c2)c2ccoc12,
600 nM,COc1c(C(C)=O)c(O)c(OCc2ccc(OC(F)(F)F)cc2)c2occc12,
600 nM,COc1c(C(C)=O)c(O)c(OCc2cccc([N+](=O)[O-])c2)c2occc12,
2500 nM,COc1c(O)c(C(C)=O)c(OCc2ccccc2)c2ccoc12,
750 nM,COc1c(C(C)=O)c(O)c(OCc2cccc(F)c2)c2occc12,
1700 nM,COc1c(O)c(C(C)=O)c(OCc2ccccc2F)c2ccoc12,
2500 nM,CCOc1c(C(=O)/C=C/c2cccc(O)c2)c(O)c(OC)c2occc12,
900 nM,COc1c(O)c(C(C)=O)c(OCc2ccc(-c3ccccc3)cc2)c2ccoc12,
6300 nM,COc1c(C(C)=O)c(O)c(OCc2ccc(OCc3ccccc3)cc2)c2occc12,
2000 nM,COc1c(O)c(C(C)=O)c(OCc2ccccc2C)c2ccoc12,
500 nM,COc1c(O)c(C(C)=O)c(OCc2ccc(Br)cc2)c2ccoc12,
6000 nM,CCOc1c(C(C)=O)c(O)c(OCC)c2occc12,
1500 nM,COc1c(O)c(C(C)=O)c(OCc2ccc(C(C)(C)C)cc2)c2ccoc12,
1200 nM,COc1c(C(C)=O)c(O)c(OCc2ccccc2)c2occc12,
5000 nM,COc1c(C(C)=O)c(O)c(OCc2ccc3ccccc3c2)c2occc12,
1500 nM,COc1ccc(COc2c(C(C)=O)c(O)c(OC)c3occc23)cc1,
1000 nM,COc1c(C(C)=O)c(O)c(OCc2ccc(C(C)C)cc2)c2occc12,
